pIC50: −log10 of the molar value. Activity calls are given as the source filed them. No cut-off for these calls is given here.
Tests used:
Cytochrome P450 2C19 = Cytochrome P450 2C19 (Homo sapiens, UniProt P33261); assay: Time-dependent inhibition of CYP2C19 in human liver microsomes at 10 uM using mephenytoin as substrate preincubated up to 30 mins followed by NADPH generating system addition and measured after 10 mins; format: ADME
Summary of the method: (§1)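 Human liver microsomes 0.2 mg/mL, 100 mM phosphate pH 7.4, 10 μM test compound, preincubated 0, 5, 10 and 30 min at 37 °C; then NADPH plus probe cocktail (5 μM midazolam, 50 μM testosterone, 5 μM dextromethorphan, 10 μM diclofenac, 50 μM phenacetin, 50 μM S-(+)-mephenytoin) added; 10 min reaction; kobs in units of 10^-4/min.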

MDA-MB-468 = assay: Antiproliferative activity against human MDA-MB-468 cells after 72 hrs by CCK8 or SRB assay; format: functional, cell-based
MV4-11 [1] = assay: Antitumor activity against human MV4-11 cells xenografted in po dosed Balb/c nude mouse assessed as tumor growth inhibition administered once daily and measured twice a week by caliper method; format: functional, organism-based
Cytochrome P450 2C9 = Cytochrome P450 2C9 (Homo sapiens, UniProt P11712); assay: Time-dependent inhibition of CYP2C9 in human liver microsomes at 10 uM using diclofenac as substrate preincubated up to 30 mins followed by NADPH generating system addition and measured after 10 mins; format: ADME; summary of the method: as §1
[2] = molecular target: Chromatin remodeling regulator CECR2 (Homo sapiens) (UniProt Q9BXF3); assay: Binding affinity to human partial length CECR2 (P423 to D543 residues) expressed in Escherichia coli BL21 cells assessed as residual binding level at 1 uM measured after 1 hr by quantitative PCR based BROMOscan assay relative to control
Chain of Chromatin remodeling regulator CECR2 (Homo sapiens) (Q9BXF3 whole entry, looked up, the tested form may be a part): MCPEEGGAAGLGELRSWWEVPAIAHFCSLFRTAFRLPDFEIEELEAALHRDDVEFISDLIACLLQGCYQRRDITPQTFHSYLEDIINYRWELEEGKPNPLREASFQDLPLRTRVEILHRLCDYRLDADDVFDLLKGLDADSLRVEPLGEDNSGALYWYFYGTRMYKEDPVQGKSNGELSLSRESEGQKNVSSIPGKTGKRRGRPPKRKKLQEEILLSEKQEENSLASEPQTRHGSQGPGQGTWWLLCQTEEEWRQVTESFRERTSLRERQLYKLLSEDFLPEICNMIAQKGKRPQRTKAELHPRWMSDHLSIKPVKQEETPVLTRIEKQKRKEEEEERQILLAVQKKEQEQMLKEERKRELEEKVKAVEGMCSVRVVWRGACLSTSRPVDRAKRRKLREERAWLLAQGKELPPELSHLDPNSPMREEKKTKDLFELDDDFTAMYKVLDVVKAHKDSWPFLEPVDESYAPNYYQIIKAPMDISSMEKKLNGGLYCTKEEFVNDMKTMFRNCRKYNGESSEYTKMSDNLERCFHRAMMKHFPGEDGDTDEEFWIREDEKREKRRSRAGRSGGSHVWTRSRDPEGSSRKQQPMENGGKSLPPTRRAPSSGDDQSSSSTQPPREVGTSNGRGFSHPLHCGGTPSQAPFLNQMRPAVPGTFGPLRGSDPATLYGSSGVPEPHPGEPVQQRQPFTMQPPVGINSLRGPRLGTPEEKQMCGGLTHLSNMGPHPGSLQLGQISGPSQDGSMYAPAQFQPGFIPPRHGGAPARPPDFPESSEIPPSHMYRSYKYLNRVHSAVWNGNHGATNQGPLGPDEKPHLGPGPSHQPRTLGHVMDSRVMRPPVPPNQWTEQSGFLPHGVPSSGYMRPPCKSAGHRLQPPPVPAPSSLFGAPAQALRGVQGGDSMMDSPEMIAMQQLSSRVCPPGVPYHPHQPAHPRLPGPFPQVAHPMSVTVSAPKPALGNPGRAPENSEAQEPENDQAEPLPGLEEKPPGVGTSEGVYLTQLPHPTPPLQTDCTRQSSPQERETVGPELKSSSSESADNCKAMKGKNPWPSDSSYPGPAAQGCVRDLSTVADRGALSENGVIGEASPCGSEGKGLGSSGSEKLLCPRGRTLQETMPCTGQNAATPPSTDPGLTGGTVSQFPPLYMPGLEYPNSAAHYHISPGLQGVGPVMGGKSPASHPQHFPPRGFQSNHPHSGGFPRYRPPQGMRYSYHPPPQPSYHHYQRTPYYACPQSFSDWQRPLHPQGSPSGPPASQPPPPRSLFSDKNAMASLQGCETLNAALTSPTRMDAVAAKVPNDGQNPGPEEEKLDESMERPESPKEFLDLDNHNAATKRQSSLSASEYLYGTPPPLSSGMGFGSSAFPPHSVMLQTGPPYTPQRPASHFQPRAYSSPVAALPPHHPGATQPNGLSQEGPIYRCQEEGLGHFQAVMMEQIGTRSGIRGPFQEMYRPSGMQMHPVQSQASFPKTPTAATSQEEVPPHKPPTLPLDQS
Summary of the method: (§2)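 A BROMOScan competition-binding panel of 32 bromodomains was run at a single 1 μM compound concentration. Results are primary-screen 'Percent Control', where lower values indicate stronger binding.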

[3] = Cmax in rat plasma at 10 mg/kg, po; format: ADME, organism-based; parameters: dose 10 mg/kg, route oral
AGS = assay: Antiproliferative activity against human AGS cells after 72 hrs by CCK8 or SRB assay; format: functional, cell-based
HuTu80 = assay: Antiproliferative activity against human HuTu 80 cells after 72 hrs by CCK8 or SRB assay; format: functional, cell-based
[4] = molecular target: T1, Bromodomain-containing protein 4 (Homo sapiens, UniProt O60885); assay: Inhibition of BRD4 in human MV4-11 cells assessed as reduction in BCL2 phosphorylation at ser70 residues after 24 hrs by Western blot analysis; format: cell-based
Summary of the method: (§3)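 MV4-11 cells exposed to graded doses for 24 h; lysates immunoblotted for phospho-BCL2, with GAPDH as loading control.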

[5] = molecular target: Proto-oncogene tyrosine-protein kinase Src (Homo sapiens) (UniProt P12931); assay: Inhibition of Src (unknown origin) at 10 uM using poly (Glu, Tyr) 4:1 as substrate after 60 mins by ELISA
Chain of Proto-oncogene tyrosine-protein kinase Src (Homo sapiens) (P12931 2-536 limits assumed): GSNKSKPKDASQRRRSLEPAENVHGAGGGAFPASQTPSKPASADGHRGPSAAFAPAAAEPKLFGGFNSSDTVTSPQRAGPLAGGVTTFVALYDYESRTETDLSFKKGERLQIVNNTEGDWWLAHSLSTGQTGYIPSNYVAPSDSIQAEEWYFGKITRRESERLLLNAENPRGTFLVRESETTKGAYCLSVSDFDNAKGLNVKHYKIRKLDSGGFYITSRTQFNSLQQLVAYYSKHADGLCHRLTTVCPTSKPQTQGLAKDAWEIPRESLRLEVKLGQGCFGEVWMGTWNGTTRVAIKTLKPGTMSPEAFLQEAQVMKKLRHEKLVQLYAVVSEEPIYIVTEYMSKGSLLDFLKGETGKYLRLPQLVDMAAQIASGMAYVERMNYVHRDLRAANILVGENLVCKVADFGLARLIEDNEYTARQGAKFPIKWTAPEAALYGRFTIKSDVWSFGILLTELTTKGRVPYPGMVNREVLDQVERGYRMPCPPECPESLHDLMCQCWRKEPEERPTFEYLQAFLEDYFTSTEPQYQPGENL

MV4-11 [6] = assay: Induction of apoptosis in human MV4-11 cells assessed as reduction in BIM level after 24 hrs by Western blot analysis; format: functional, cell-based
Summary of the method: (§4)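 MV4-11 cells exposed to compound at the indicated doses for 24 h; lysates probed by Western blotting for the target protein, with GAPDH as loading control.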

HT-29 = assay: Antiproliferative activity against human HT-29 cells after 72 hrs by CCK8 or SRB assay; format: functional, cell-based
[7] = molecular target: T1, Bromodomain-containing protein 4; assay: Inhibition of BRD4 in human MV4-11 cells assessed as reduction in BCL2 phosphorylation at Thr56 residues after 24 hrs by Western blot analysis; format: cell-based; summary of the method: as §3
[8] = molecular target: Bromodomain-containing protein 2 (Homo sapiens) (UniProt P25440); assay: Binding affinity to human partial length BRD2 bromodomain 2 isoform 1 (E348 to D455 residues) expressed in Escherichia coli BL21 cells assessed as residual binding level at 1 uM measured after 1 hr by quantitative PCR based BROMOscan assay relative to control; summary of the method: as §2
Chain of Bromodomain-containing protein 2 (Homo sapiens) (P25440 whole entry, looked up, the tested form may be a part, canonical isoform): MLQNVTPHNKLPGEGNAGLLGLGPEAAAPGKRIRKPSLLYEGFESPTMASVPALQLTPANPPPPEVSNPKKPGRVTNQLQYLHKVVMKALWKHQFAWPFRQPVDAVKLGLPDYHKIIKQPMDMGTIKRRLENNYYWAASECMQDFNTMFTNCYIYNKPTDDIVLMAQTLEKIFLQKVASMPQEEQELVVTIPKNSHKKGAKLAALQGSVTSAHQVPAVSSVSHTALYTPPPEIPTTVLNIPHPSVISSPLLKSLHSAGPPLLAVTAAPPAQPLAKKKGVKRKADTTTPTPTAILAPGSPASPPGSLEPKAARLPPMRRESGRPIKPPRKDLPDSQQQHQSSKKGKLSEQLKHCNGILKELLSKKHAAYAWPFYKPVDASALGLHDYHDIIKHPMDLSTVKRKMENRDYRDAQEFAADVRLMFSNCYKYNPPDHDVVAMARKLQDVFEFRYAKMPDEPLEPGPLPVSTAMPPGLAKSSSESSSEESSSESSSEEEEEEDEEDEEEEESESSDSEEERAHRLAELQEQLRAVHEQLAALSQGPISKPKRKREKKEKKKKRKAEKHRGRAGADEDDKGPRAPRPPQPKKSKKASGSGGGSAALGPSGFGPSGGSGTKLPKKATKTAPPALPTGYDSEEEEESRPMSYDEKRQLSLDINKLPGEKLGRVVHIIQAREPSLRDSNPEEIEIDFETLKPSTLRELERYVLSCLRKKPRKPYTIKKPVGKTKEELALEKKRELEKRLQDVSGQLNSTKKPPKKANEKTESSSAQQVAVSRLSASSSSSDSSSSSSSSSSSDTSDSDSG

[9] = Toxicity in Balb/c nude mouse xenografted with human MV4-11 cells assessed as reduction in body weight at 10 to 50 mg/kg, administered once daily; format: organism-based; details: in vivo
MM1.S = assay: Antiproliferative activity against human MM1S cells after 72 hrs by CCK8 or SRB assay; format: functional, cell-based
Summary of the method: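 IC50 against MM.1S cell proliferation was taken as the mean of three independent experiments, each run in triplicate, reported with SEM.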

[10] = Ratio of drug level in brain to plasma in ICR mouse at 50 mg/kg, po administered via gavage measured after 0.25 to 24 hrs by UPLC/MS analysis; format: ADME, organism-based
Summary of the method: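 Male ICR mice dosed orally at 50 mg/kg in 1% DMSO/0.5% HPMC; drug measured in plasma and brain.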

[11] = molecular target: Transcription initiation factor TFIID subunit 1-like (Homo sapiens) (UniProt Q8IZX4); assay: Binding affinity to human partial length TAF1L bromodomain 2 (Q1523 to D1654 residues) expressed in Escherichia coli BL21 cells assessed as residual binding level at 1 uM measured after 1 hr by quantitative PCR based BROMOscan assay relative to control
Chain of Transcription initiation factor TFIID subunit 1-like (Homo sapiens) (Q8IZX4 whole entry, the tested form may be a part): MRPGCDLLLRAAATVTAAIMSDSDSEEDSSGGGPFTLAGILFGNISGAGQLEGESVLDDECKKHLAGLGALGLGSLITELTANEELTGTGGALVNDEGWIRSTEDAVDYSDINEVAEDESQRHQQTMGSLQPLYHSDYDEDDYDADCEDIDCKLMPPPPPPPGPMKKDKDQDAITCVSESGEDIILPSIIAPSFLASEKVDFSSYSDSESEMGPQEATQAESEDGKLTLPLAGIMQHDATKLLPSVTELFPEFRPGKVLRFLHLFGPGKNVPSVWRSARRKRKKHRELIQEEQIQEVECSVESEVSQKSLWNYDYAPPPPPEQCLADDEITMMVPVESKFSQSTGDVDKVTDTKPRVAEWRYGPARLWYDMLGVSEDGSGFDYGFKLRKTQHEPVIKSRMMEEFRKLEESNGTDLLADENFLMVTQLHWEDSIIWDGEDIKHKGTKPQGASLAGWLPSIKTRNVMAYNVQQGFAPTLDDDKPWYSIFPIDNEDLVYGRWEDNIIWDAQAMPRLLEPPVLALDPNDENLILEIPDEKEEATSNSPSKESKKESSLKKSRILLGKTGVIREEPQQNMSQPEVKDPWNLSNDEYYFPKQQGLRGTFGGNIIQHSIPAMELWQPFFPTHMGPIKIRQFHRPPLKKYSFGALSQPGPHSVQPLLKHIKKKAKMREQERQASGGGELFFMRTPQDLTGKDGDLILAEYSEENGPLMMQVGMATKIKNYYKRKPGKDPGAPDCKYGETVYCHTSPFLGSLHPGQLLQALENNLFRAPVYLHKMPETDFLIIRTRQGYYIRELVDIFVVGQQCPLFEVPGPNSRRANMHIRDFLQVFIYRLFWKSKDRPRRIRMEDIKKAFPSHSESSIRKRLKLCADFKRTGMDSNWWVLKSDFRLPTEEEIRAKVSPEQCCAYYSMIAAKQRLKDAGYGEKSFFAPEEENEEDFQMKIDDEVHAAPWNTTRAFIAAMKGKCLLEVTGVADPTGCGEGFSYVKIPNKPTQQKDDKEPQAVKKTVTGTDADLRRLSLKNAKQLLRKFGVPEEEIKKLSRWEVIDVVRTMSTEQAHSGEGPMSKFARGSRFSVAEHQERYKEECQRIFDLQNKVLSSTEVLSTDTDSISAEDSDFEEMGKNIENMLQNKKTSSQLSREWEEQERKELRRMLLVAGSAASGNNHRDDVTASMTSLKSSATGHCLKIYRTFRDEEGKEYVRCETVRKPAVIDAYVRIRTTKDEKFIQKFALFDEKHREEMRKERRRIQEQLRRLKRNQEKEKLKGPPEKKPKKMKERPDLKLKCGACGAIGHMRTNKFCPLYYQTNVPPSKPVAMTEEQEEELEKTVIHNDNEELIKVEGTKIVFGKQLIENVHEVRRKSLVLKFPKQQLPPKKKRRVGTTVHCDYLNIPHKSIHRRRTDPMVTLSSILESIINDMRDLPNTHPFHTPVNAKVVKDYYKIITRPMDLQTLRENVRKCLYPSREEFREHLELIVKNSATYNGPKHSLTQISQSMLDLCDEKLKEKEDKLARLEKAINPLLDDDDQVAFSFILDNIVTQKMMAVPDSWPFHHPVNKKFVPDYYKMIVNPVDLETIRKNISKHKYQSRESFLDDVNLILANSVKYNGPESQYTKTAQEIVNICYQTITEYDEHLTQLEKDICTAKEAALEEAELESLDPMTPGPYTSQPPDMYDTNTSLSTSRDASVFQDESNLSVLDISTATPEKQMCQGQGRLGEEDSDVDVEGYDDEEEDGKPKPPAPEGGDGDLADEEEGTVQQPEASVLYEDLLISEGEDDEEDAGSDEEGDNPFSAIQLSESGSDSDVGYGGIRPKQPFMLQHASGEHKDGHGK
Summary of the method: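 Bromodomain panel screen (32 bromodomains) run at 1 μM single concentration; primary binding reported as 'Percent Control', lower values meaning stronger interaction.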

MV4-11 [12] = assay: Antiproliferative activity against human MV4-11 cells after 72 hrs by CCK8 or SRB assay; format: functional, cell-based
[13] = molecular target: T1, Bromodomain-containing protein 4; assay: Displacement of 5-FITC labelled (+)-JQ1 from His6-tagged human BRD4 bromodomain 1 expressed in Escherichia coli BL21(DE3) )-codon plus-RIL cells incubated for 4 hrs in dark condition by fluorescence anisotropy binding assay
[14] = Half life in ICR mouse plasma at 100 mg/kg, po administered via gavage measured after 0.25 to 24 hrs by UPLC/MS analysis; format: ADME, organism-based
Summary of the method: (§5)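 Male ICR mice dosed orally in 1% DMSO/0.5% HPMC vehicle; plasma or brain drug levels used to derive Tmax, Cmax, AUC0-t, AUC0-inf and T1/2.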

[15] = Cmax in ICR mouse brain at 50 mg/kg, po administered via gavage measured after 0.25 to 24 hrs by UPLC/MS analysis; format: ADME, organism-based; parameters: dose 50 mg/kg, route oral; summary of the method: as §5
[16] = molecular target: Bromodomain adjacent to zinc finger domain protein 2A (Homo sapiens) (UniProt Q9UIF9); assay: Binding affinity to human partial length BAZ2A (M1792 to L1905 residues) expressed in Escherichia coli BL21 cells assessed as residual binding level at 1 uM measured after 1 hr by quantitative PCR based BROMOscan assay relative to control; summary of the method: as §2
Hep 3B2 = assay: Antiproliferative activity against human Hep3B cells after 72 hrs by CCK8 or SRB assay; format: functional, cell-based
[17] = Cmax in ICR mouse plasma at 100 mg/kg, po administered via gavage measured after 0.25 to 24 hrs by UPLC/MS analysis; format: ADME, organism-based; parameters: dose 100 mg/kg, route oral; summary of the method: as §5
[18] = AUC (0 to infinity) in rat plasma at 3 mg/kg, iv; format: ADME, organism-based; parameters: dose 3 mg/kg, route intravenous, time infinity
Summary of the method: (§6)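 Compound was given orally or intravenously in 1% DMSO/0.5% HPMC vehicle. Concentrations in plasma, or in brain where stated, gave Tmax, Cmax, T1/2, AUC0-t and AUC0-inf.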

MV4-11 [19] = assay: Induction of apoptosis in human MV4-11 cells assessed as increase in cleaved caspase-3 level after 24 hrs by Western blot analysis; format: functional, cell-based; summary of the method: as §4
MV4-11 [20] = assay: Induction of apoptosis in human MV4-11 cells assessed as reduction in BCL-2 level after 24 hrs by Western blot analysis; format: functional, cell-based; summary of the method: as §4
[21] = AUC (0 to infinity) in dog plasma at 1 mg/kg, iv; format: ADME, organism-based, Canis lupus familiaris; parameters: dose 1 mg/kg, time infinity, route intravenous; summary of the method: as §6

SMILES: Cc1ccc(-n2nc(C(=O)N3C[C@@H](C)N[C@@H](C)C3)nc2-c2ccc3c(c2)N(C2CCCC2)[C@H](C)C(=O)N3C)cc1
- TDI (Cytochrome P450 2C19): Not Active
- Activity (MDA-MB-468): Active
- TGI (MV4-11 [1]): Dose-dependent effect
- TDI (Cytochrome P450 2C9): Not Active
- Activity [2]: 70 to 100%
- Cmax [3]: 182 ng/mL
- Activity (AGS): Active
- Activity (HuTu80): Active
- inhibition [4]: Dose-dependent effect
- inhibition [5]: Active
- Activity (MV4-11 [6]): Dose-dependent effect
- Activity (HT-29): Active
- inhibition [7]: Dose-dependent effect
- Activity [8]: < 5%
- Activity [9]: Non-Toxic
- pIC50 (MM1.S): 8.64
- BPR [10]: 13.9%
- Activity [11]: 20 to 50%
- Activity (MV4-11 [12]): Active
- pIC50 [13]: 8.28
- half-life [14]: 4.4 h
- Cmax [15]: 377 ng/mL
- Activity [16]: 70 to 100%
- Activity (Hep 3B2): Active
- Cmax [17]: 13800 ng/mL
- AUC(0-inf) [18]: 2080 ng·h/mL
- Activity (MV4-11 [19]): Dose-dependent effect
- Activity (MV4-11 [20]): Dose-dependent effect
- AUC(0-inf) [21]: 856 ng·h/mL
